MC4R barr agon – activates human MC4R beta-arrestin recruitment; U2OS MC4R beta-arrestin complementation, luminescence; percent of melanotan II response, DMSO zero; 0.98% of 360,000 active; activation, % at 8.9 µM;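 active means activation above a per-plate cutoff, the mean activation of sample wells on that plate plus 3 SD, cut at about 8% in these data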
Target sequence (P32245 whole entry, looked up): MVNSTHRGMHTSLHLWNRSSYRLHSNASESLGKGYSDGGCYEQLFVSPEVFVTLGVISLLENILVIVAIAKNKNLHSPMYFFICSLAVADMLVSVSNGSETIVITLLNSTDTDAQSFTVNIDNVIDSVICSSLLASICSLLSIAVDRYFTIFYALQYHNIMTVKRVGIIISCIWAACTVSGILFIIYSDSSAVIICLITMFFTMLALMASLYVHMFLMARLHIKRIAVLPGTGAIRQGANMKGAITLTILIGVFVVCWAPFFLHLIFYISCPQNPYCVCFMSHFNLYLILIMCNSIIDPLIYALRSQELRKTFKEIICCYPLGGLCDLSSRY
ABCB6 inh 2 – blocks the human ABCB6 transporter; fluorescence ratio to DMSO, % at 10 µM; 0.19% of 360,000 active; AID 602162; K562-ABCB6 porphyrin accumulation, flow cytometry, 1 h; active compounds read low; Q9NP58;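 active means fluorescence ratio to DMSO below 75%, the collection mean minus 3 SD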;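 further: signal is porphyrin accumulated inside mitochondria; 100% equals median channel fluorescence of DMSO control wells; lower ratio means ABCB6 inhibition with less porphyrin fluorescence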
TbMetRS inhib – Trypanosoma brucei MetRS inhibition; AID 624268; purified T. brucei MetRS, ATP depletion, Kinase-Glo luminescence; 0.4% of 360,000 active; inhibition, % at 11.9 µM;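 active means inhibition above a per-plate cutoff of the control wells' mean inhibition plus 3 SD, cut at about 5.5% in these data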;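 further: 0% = DMSO wells median and 100% = median of wells with control inhibitor compound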
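assay system = parasite MetRS enzyme | timing = 15 min preincubation, 2 h reaction, all 25 °C | evaluation = percent inhibition relative to median high and low control wells | medium = HEPES buffer containing pyrophosphatase, BSA, spermine, DTT | compound = single dose, 11.9 µM final nominal, 0.9% final DMSO | detection = Kinase-Glo luminescence, ATP depletion format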
MC4R antagonist – blocks human MC4R cAMP signaling. MC4R-expressing cells, MTII-stimulated cAMP, LANCE TR-FRET. inhibition, % at 6.5 µM. 0.48% of 360,000 active. AID 540295;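 active means inhibition above its plate's cutoff, the mean of tested wells on that plate plus 3 SD, cut at about 29% in these data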;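 further: 0% = Melanotan II alone and 100% = Melanotan II plus saturating MCL0020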
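Test system: U2OS cells stably expressing human melanocortin 4 receptor (MC4R); also added: Melanotan II challenge; compound: 6.5 µM single dose; timing: 30-min compound preincubation, 1-h Melanotan II challenge, 1-h detection, room temperature; signal: Eu-cAMP/anti-cAMP TR-FRET, emission 671 nm; repeats: one well per compound, no replicates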
hiPSC survival – hiPSC single-cell survival enhancement. 0.044% of 360,000 active. survival enhancement, % at 20 µM. ATPlite luminescence; 100% = ROCK inhibitor wells, 0% = DMSO; in the data active means survival enhancement above about 18%;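 further: cells exposed to compounds for 16 hours before the ATP read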
Granule exo inh – lytic granule exocytosis inhibition; TALL-104 LAMP-1 surface exposure, flow cytometry; cells stimulated with thapsigargin and PMA; inhibition, % at 10 µM; 0.66% of 360,000 active; AID 651702;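 active means inhibition above about 55%, limit read from the data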
* = called active by the depositor; / = no result shown. Only some compounds are listed: those with a hit (about 2.6% of all), similar ones and a draw of the others.

SMILES	MC4R barr agon	ABCB6 inh 2	TbMetRS inhib	MC4R antagonist	hiPSC survival	Granule exo inh
O=C1NC(=O)C(=Cc2ccc(-c3cc(Cl)ccc3[N+](=O)[O-])o2)C(=O)N1	-3.9	138.0	1.0	19.5	-1.0	61.1*
CCc1ccc(N2C(=O)NC(=O)/C(=C\C=C\c3ccco3)C2=O)cc1	-0.1	98.0	0.9	24.0	-0.3	76.4*
CN(CC1COc2ccccc2O1)c1nc(-c2cccnc2)nc2ccccc12 (stereo not drawn)	3.1	91.0	-0.8	-4.3	-3.8	86.7*
CN1C(=O)CN=C(c2ccc[nH]2)c2cc(Cl)ccc21 (tested in a mixture with another compound)	-1.7	94.0	-0.2	-3.5	-2.4	5.8
Cc1ccc(Sc2ccc(C=C3C(=O)N(C)C(=O)N(C)C3=O)o2)cc1	-1.5	107.0	0.5	1.3	0.1	73.9*
COc1ccc(CN2CCCC(C(=O)c3cccc(Cl)c3)C2)cc1 (stereo not drawn)	9.0*	100.0	-0.5	4.2	-0.4	-5.8
CCOP(=O)(OCC)C(NC(=O)CN1C(=O)c2ccccc2S1(=O)=O)C(Cl)(Cl)Cl (stereo not drawn)	0.6	99.0	0.0	3.8	-0.3	-1.6
CN1Cc2cnnn2-c2ccccc2C1C#N (stereo not drawn)	1.4	96.0	-0.7	1.3	39.8*	-0.1
CC(C)c1ccc(C2NCc3ccccc3-n3cccc32)cc1 (stereo not drawn)	0.0	99.0	-1.1	2.3	-0.5	38.9
O=C(NC1CN2CCC1CC2)c1ccc(-c2ccc([N+](=O)[O-])cc2)o1 (stereo not drawn)	0.2	86.0	0.0	3.2	-2.7	-1.9
CC12CCC3C(CCC4(O)CC(O)CCC34C=O)C1(O)CCC2C1=CC(=O)OC1 (stereo not drawn)	21.2*	106.0	-0.1	7.5	-1.0	2.4
CCC1(C)CN(S(=O)(=O)OCC(Cl)(Cl)Cl)C(=O)N1 (stereo not drawn)	-1.7	103.0	0.0	3.1	1.2	-7.3
COc1cc2c(cc1O)[C@@H]1Cc3ccc(OC)c(O)c3CN1CC2	-0.9	94.0	1.2	-3.0	-0.6	2.8
COCCCn1c(N)c(C(=O)Nc2ccccc2)c2nc3ccccc3nc21	-2.2	90.0	1.5	4.4	-0.5	6.5
COc1cc(CNCCc2c[nH]c3ccccc23)cc(OC)c1	-0.4	99.0	-0.8	-2.3	-0.6	7.8
C[C@]12C[C@H](O)[C@@H](O)CC1=CCC1C2CC[C@@]2(C)C1CC[C@@H]2O (stereo partly drawn)	-4.2	96.0	0.2	3.9	1.1	0.9
CC(=O)N1N=C(c2c(O)n(C)c(=O)n(C)c2=O)CC1c1ccccc1 (stereo not drawn)	-2.0	105.0	-0.1	0.9	0.0	-2.3
CNS(=O)(=O)c1ccc(-c2ccc(C=C3C(=O)NC(=O)NC3=O)o2)cc1	-1.0	94.0	0.0	8.2	1.8	9.0
CC1OC(OC2C=C3CCC4C(CCC5(C)C(c6ccc(=O)oc6)CCC45O)C3(C)CC2)C(O)C(OC2OC(CO)C(O)C(O)C2O)C1O (stereo not drawn)	36.6*	104.0	-0.5	12.7	-3.4	14.2
CCCCC(=O)N/N=C/c1c(O)n(-c2cccc3ccccc23)c(=O)[nH]c1=O	-1.1	93.0	0.1	-2.8	-0.1	0.1
CC1CC2(C)C(CCC3C2CCC2(C)C(OP(=O)(N4CC4)N4CC4)CCC32)CC1=O (stereo not drawn)	0.6	96.0	-0.3	-11.3	0.9	-3.8
O=C1NC(=O)C(=Cc2ccc(-c3ccccc3[N+](=O)[O-])o2)C(=O)N1	-0.6	96.0	-0.6	28.0	0.3	76.5*
C#C[C@]1(O)CCC2C3CCC4=C/C(=N/OCC(=O)NC(C)C(=O)NC(CCSC)C(=O)O)CC[C@]4(C)C3CC[C@@]21C (stereo partly drawn)	-0.7	84.0	0.0	-6.2	-0.3	-1.4
C[C@]12CCC3C(CC[C@H]4C[C@@H](O)CC[C@]34C)C1C/C(=N/O)[C@@H]2O (stereo partly drawn)	-1.4	92.0	-0.4	4.0	-1.6	-14.0
COC(=O)C1=C(c2cccc(OC)c2OC)C[C@@H]2CC[C@H]1N2C(=O)N1CCCC1	-1.6	98.0	-0.3	5.5	-1.7	-1.3
SMILES	MC4R barr agon	ABCB6 inh 2	TbMetRS inhib	MC4R antagonist	hiPSC survival	Granule exo inh
CCOC(=O)[C@]12Cc3cc(Cl)ccc3[C@H]1N(Cc1ccccc1)C(=O)c1cc(OC)ccc12	/	97.0	-0.3	/	-1.5	13.8
CCOP(=O)(OCC)C(NC(=O)c1ccc(C)cc1)=C(Cl)Cl	-1.1	98.0	-0.4	-1.9	1.4	1.1
C[C@@H]1O[C@@H](O[C@H]2C[C@@H](O)[C@]3(CO)[C@H]4[C@H](O)C[C@]5(C)[C@@H](C6=CC(=O)OC6)CC[C@]5(O)[C@@H]4CC[C@]3(O)C2)[C@H](O)[C@H](O)[C@H]1O	34.7*	105.0	-0.4	-3.6	-2.8	2.8
O=C(N/N=C/c1c(O)n(C2CCCCC2)c(=S)[nH]c1=O)c1ccccc1	0.9	12.0*	-0.2	9.5	-0.7	-9.9
C[C@]12CC[C@H]3[C@@H](CC[C@]4(O)C[C@@H](O)CC[C@]34C=O)[C@@]1(O)CC[C@@H]2C1=CC(=O)OC1	27.3*	97.0	-1.4	3.3	-2.6	6.5
C[C@]12CCC3C(CC[C@H]4C[C@H](N)CC[C@]34C)C1CC[C@H]2O (stereo partly drawn)	1.9	84.0	-1.2	0.1	-0.3	-0.3
C=C(C)[C@@]12OC3(c4ccccc4)O[C@@H]1C1[C@@H]4O[C@]4(CO)[C@@H](O)[C@]4(O)C(=O)C(C)=C[C@H]4[C@@]1(O3)[C@H](C)[C@H]2OC(=O)/C=C/C=C/c1ccccc1 (stereo partly drawn)	0.7	102.0	-0.8	18.0	41.6*	-2.4
CCCCN=C[C@]12CCC(O)CC1(O)CCC1[C@@H]2CC[C@]2(C)[C@H](C3C=CC(=O)O3)CCC12O (stereo partly drawn)	34.7*	112.0	-0.4	-1.6	1.1	8.3
COC1CCC(OC2CC(C3(C)CCC4(CC(O)C(C)C(C(C)/C=C(\C)C(=O)C(C)CC(C)C(=O)O)O4)O3)OC3(OC(C4OC(O)(CO)C(C)CC4C)CC3C)C2C)OC1C (stereo not drawn)	19.5*	87.0	-0.1	8.0	-4.0	78.2*
C[C@]12CCC3C(CCC4=CC(O)CC[C@@]43/C=N/O)C1(O)CCC2C1=CC(=O)OC1 (stereo partly drawn)	39.0*	99.0	-1.5	0.3	0.5	-21.9
Fc1ccc(CCNCc2ccc(Cl)c(Cl)c2)cc1	8.7*	97.0	-1.2	0.9	2.1	-4.1

Assay outcomes deposited in PubChem BioAssay by several laboratories.
